Laboratory results from ChEMBL document CHEMBL3272061, “Experiments of synthesis of dl-camptothecin. 4. Synthesis and antileukemic activity of dl-camptothecin analogues” (J Med Chem, 1976).
Active and inactive are the calls of the source. The calls are words filed in the database; no cut-off is given here.

Columns and labels:
L1210 [1] = test: Antileukemic activity against mouse L1210 cells allografted in BDF1 mouse assessed as host survival at 287 umol/kg, ip after 30 days; assay type: functional, organism-based
In short: (§1)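 BDF1 mice, 5 weeks old, were inoculated ip with 5×10^5 L1210 cells in 0.1 ml saline. Test groups were 4 male and 4 female mice; controls were 5 male and 5 female. Insoluble compounds were suspended in vehicle. Dosing was ip, either once on the day after inoculation or daily for 5 days. Read-out was increase in life span over controls. Mice alive beyond 30 days were counted as 30 days and scored as survivors.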

L1210 [2] = test: Antileukemic activity against mouse L1210 cells allografted in BDF1 mouse assessed as host survival at 5.74 umol/kg, ip after 30 days; assay type: functional, organism-based; in short: as §1
L1210 [3] = test: Antileukemic activity against mouse L1210 cells allografted in BDF1 mouse assessed as increase in life span of host at 28.7 umol/kg, ip relative to control; assay type: functional
In short: (§2)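 BDF1 mice, 5 weeks old, were inoculated ip with 5×10^5 L1210 cells; test groups had 4 males and 4 females, controls 5 males and 5 females. A single ip dose was given on the day after inoculation, as a suspension in vehicle for the insoluble compounds. Read-out was increase in life span over controls, with survivors past 30 days counted as 30 days.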

L1210 [4] = test: Antileukemic activity against mouse L1210 cells allografted in BDF1 mouse assessed as increase in life span of host at 26.3 umol/kg, ip relative to control; assay type: functional; in short: as §2
L1210 [5] = test: Antileukemic activity against mouse L1210 cells allografted in BDF1 mouse assessed as host survival at 26.3 umol/kg, ip after 30 days; assay type: functional, organism-based; in short: as §1
L1210 [6] = test: Antileukemic activity against mouse L1210 cells allografted in BDF1 mouse assessed as increase in life span of host at 5.74 umol/kg, ip relative to control; assay type: functional; in short: as §2
L1210 [7] = test: Antileukemic activity against mouse L1210 cells allografted in BDF1 mouse assessed as host survival at 28.7 umol/kg, ip after 30 days; assay type: functional, organism-based; in short: as §1
L1210 [8] = test: Antileukemic activity against mouse L1210 cells allografted in BDF1 mouse assessed as increase in life span of host at 71.8 umol/kg, ip relative to control; assay type: functional; in short: as §2
L1210 [9] = test: Antileukemic activity against mouse L1210 cells allografted in BDF1 mouse assessed as increase in life span of host at 287 umol/kg, ip relative to control; assay type: functional; in short: as §2
[10] = Solubility of the compound; assay type: physicochemical
L1210 [11] = test: Antileukemic activity against mouse L1210 cells allografted in BDF1 mouse assessed as increase in life span of host at 144 umol/kg, ip relative to control; assay type: functional; in short: as §1
L1210 [12] = test: Antileukemic activity against mouse L1210 cells allografted in BDF1 mouse assessed as increase in life span of host at 69.8 umol/kg, ip relative to control; assay type: functional; in short: as §2
L1210 [13] = test: Antileukemic activity against mouse L1210 cells allografted in BDF1 mouse assessed as host survival at 4.87 umol/kg, ip after 30 days; assay type: functional, organism-based; in short: as §1
L1210 [14] = test: Antileukemic activity against mouse L1210 cells allografted in BDF1 mouse assessed as increase in life span of host at 4.87 umol/kg, ip relative to control; assay type: functional; in short: as §2
L1210 [15] = test: Antileukemic activity against mouse L1210 cells allografted in BDF1 mouse assessed as increase in life span of host at 27.9 umol/kg, ip relative to control; assay type: functional; in short: as §2
Mus musculus = species on record: Mus musculus; test: Toxicity in mouse L1210 cells allografted BDF1 mouse; assay type: organism-based
L1210 [16] = test: Antileukemic activity against mouse L1210 cells allografted in BDF1 mouse assessed as increase in life span of host at 24.4 umol/kg, ip relative to control; assay type: functional; in short: as §2
L1210 [17] = test: Antileukemic activity against mouse L1210 cells allografted in BDF1 mouse assessed as increase in life span of host at 61 umol/kg, ip relative to control; assay type: functional; in short: as §2
L1210 [18] = test: Antileukemic activity against mouse L1210 cells allografted in BDF1 mouse assessed as host survival at 61 umol/kg, ip after 30 days; assay type: functional, organism-based; in short: as §1
L1210 [19] = test: Antileukemic activity against mouse L1210 cells allografted in BDF1 mouse assessed as increase in life span of host at 45.7 umol/kg, ip relative to control; assay type: functional; in short: as §2
L1210 [20] = test: Antileukemic activity against mouse L1210 cells allografted in BDF1 mouse assessed as host survival at 45.7 umol/kg, ip after 30 days; assay type: functional, organism-based; in short: as §1
L1210 [21] = test: Antileukemic activity against mouse L1210 cells allografted in BDF1 mouse assessed as host survival at 13.8 umol/kg, po qd for 4 days measured after 30 days; assay type: functional, organism-based
L1210 [22] = test: Antileukemic activity against mouse L1210 cells allografted in BDF1 mouse assessed as host survival at 5.56 umol/kg, sc qd for 5 days measured after 30 days; assay type: functional, organism-based
L1210 [23] = test: Antileukemic activity against mouse L1210 cells allografted in BDF1 mouse assessed as host survival at 5.21 umol/kg, ip after 30 days; assay type: functional, organism-based; in short: as §1
L1210 [24] = test: Antileukemic activity against mouse L1210 cells allografted in BDF1 mouse assessed as host survival at 13.8 umol/kg, ip qd for 5 days measured after 30 days; assay type: functional, organism-based; in short: as §1
L1210 [25] = test: Antileukemic activity against mouse L1210 cells allografted in BDF1 mouse assessed as host survival at 139 umol/kg, ip after 30 days; assay type: functional, organism-based; in short: as §1
L1210 [26] = test: Antileukemic activity against mouse L1210 cells allografted in BDF1 mouse assessed as host survival at 1.11 umol/kg, ip qd for 5 days measured after 30 days; assay type: functional, organism-based; in short: as §1
L1210 [27] = test: Antileukemic activity against mouse L1210 cells allografted in BDF1 mouse assessed as host survival at 5.56 umol/kg, ip qd for 5 days measured after 30 days; assay type: functional, organism-based; in short: as §1
L1210 [28] = test: Antileukemic activity against mouse L1210 cells allografted in BDF1 mouse assessed as host survival at 27.8 umol/kg, po qd for 4 days measured after 30 days; assay type: functional, organism-based
L1210 [29] = test: Antileukemic activity against mouse L1210 cells allografted in BDF1 mouse assessed as host survival at 13.8 umol/kg, sc qd for 5 days measured after 30 days; assay type: functional, organism-based
L1210 [30] = test: Antileukemic activity against mouse L1210 cells allografted in BDF1 mouse assessed as host survival at 278 umol/kg, ip after 30 days; assay type: functional, organism-based; in short: as §1
L1210 [31] = test: Antileukemic activity against mouse L1210 cells allografted in BDF1 mouse assessed as host survival at 27.8 umol/kg, ip after 30 days; assay type: functional, organism-based; in short: as §1
L1210 [32] = test: Antileukemic activity against mouse L1210 cells allografted in BDF1 mouse assessed as host survival at 5.56 umol/kg, po qd for 4 days measured after 30 days; assay type: functional, organism-based
L1210 [33] = test: Antileukemic activity against mouse L1210 cells allografted in BDF1 mouse assessed as host survival at 1.11 umol/kg, sc qd for 5 days measured after 30 days; assay type: functional, organism-based
L1210 [34] = test: Antileukemic activity against mouse L1210 cells allografted in BDF1 mouse assessed as host survival at 27.8 umol/kg, sc qd for 5 days measured after 30 days; assay type: functional, organism-based

Q: Which Activity (L1210 [1]) does the source give for `CCC1(O)C(=O)OCc2c1cc1n(c2=O)Cc2cc3ccccc3nc2-1` (racemic) here?
A: inactive

Q: What about the Activity (L1210 [2]) of the same compound?
A: inactive

Q: What about the ILS at 28.7 µmol/kg (L1210 [3]) of the same compound?
A: 84%

Q: And the ILS at 26.3 µmol/kg (L1210 [4])?
A: 6%

Q: What about the Activity (L1210 [5]) of the same compound?
A: inactive

Q: What about the ILS at 5.74 µmol/kg (L1210 [6]) of the same compound?
A: 16%

Q: What about the Activity (L1210 [7]) of the same compound?
A: inactive

Q: And the ILS at 71.8 µmol/kg (L1210 [8])?
A: > 155%

Q: And the ILS at 287 µmol/kg (L1210 [9])?
A: -43%

Q: What about the solubility [10] of the same compound?
A: Insoluble

Q: What about the ILS at 144 µmol/kg (L1210 [11]) of the same compound?
A: > 60%

Q: Which results are given for `C#CCC1(O)C(=O)OCc2c1cc1n(c2=O)Cc2cc3ccccc3nc2-1` (racemic)?
A: ILS at 69.8 µmol/kg (L1210 [12]): > 149%; Activity (L1210 [13]): inactive; ILS at 4.87 µmol/kg (L1210 [14]): 58%; ILS at 27.9 µmol/kg (L1210 [15]): > 117%; Activity (Mus musculus): Toxic; solubility [10]: Insoluble

Q: For `O=C1OCc2c(cc3n(c2=O)Cc2cc4ccccc4nc2-3)C1(O)Cc1ccccc1` (racemic), which ILS at 24.4 µmol/kg (L1210 [16]) is on record?
A: > 171%

Q: And the ILS at 61 µmol/kg (L1210 [17])?
A: -34%

Q: What about the Activity (L1210 [18]) of the same compound?
A: inactive

Q: And the Activity (Mus musculus)?
A: Toxic

Q: What about the ILS at 45.7 µmol/kg (L1210 [19]) of the same compound?
A: 12%

Q: And the solubility [10]?
A: Insoluble

Q: What about the Activity (L1210 [20]) of the same compound?
A: inactive

Q: Which results are given for `C=CCC1(O)C(=O)OCc2c1cc1n(c2=O)Cc2cc3ccccc3nc2-1` (racemic)?
A: Activity (L1210 [21]): inactive; Activity (L1210 [22]): inactive; Activity (L1210 [23]): inactive; Activity (L1210 [2]): inactive; Activity (L1210 [24]): inactive; Activity (L1210 [25]): inactive; Activity (L1210 [26]): inactive; Activity (L1210 [27]): inactive; Activity (L1210 [28]): inactive; Activity (L1210 [29]): inactive; Activity (L1210 [30]): inactive; Activity (L1210 [31]): inactive; Activity (L1210 [32]): inactive; Activity (L1210 [33]): inactive; Activity (L1210 [34]): inactive
